Measured values pooled from the literature.
Compare with care: the assays were run in different laboratories.
Cell line: HCT-116
Read-out: cell growth or viability

SMILES | method | time | IC50
CSC(=NNC(=O)c1ccc(Cl)c(Cl)c1)SC | MTT | 5 days | 28000 nM
CC[C@@]1(OC(=O)[C@@H](N)CCSC)C(=O)OCc2c1cc1n(c2=O)Cc2cc3cc4c(cc3nc2-1)OCO4 | MTT |  | 56 nM
CN[C@@H]1C[C@H]2O[C@@](C)([C@@H]1OC)n1c3ccccc3c3c4c(c5c6ccccc6n2c5c31)C(=O)NC4 | MTT |  | 15 nM
O=c1ccc2ccc3occc3c2o1 | WST-1 | 48 h | 8700 nM
CC[C@@]1(OC(=O)[C@@H](N)CCCCN)C(=O)OCc2c1cc1n(c2=O)Cc2cc3cc4c(cc3nc2-1)OCO4 | MTT |  | 28 nM
COc1ccc2[nH]cc(CCNc3nccc(Nc4cccc5c4ccn5C)n3)c2c1 | fluorescence | 72 h | 9.2 nM
CC1=C(O)C(=O)C=C2C1=CC=C1[C@@]2(C)CC[C@@]2(C)[C@@H]3C[C@](C)(C(=O)O)CC[C@]3(C)CC[C@]12C | MTT | 48 h | 430 nM
N.N.[Cl][Pt][Cl] |  | 48 h | 16300 nM
CC1=C(O)C(=O)C=C2C1=CC=C1[C@@]2(C)CC[C@@]2(C)[C@@H]3C[C@](C)(C(=O)OCCCn4cc(C=O)c5ccccc54)CC[C@]3(C)CC[C@]12C | MTT | 48 h | 570 nM
O=c1ccc2cc3ccoc3cc2o1 | WST-1 | 48 h | 26100 nM
COc1cc2c3c(n(CCCN4CCOCC4)c(=O)c2cc1OC)-c1cc2c(cc1C3=O)OCO2 |  | 72 h | 0.618 µg/mL
CC[C@@]1(O)C(=O)OCc2c1cc1n(c2=O)Cc2cc3cc4c(cc3nc2-1)OCO4 | MTT | 72 h | 14 nM
N.N.[Cl][Pt][Cl] | MTS | 72 h | 41700 nM
CCC1(OC(=O)C(C)c2ccc3cc(OC)ccc3c2)C(=O)OCc2c1cc1n(c2=O)Cc2cc3cc4c(cc3nc2-1)OCO4 (stereo not shown) | MTT |  | 2340 nM
N.N.[Cl][Pt][Cl] | SRB |  | 5300 nM
CC[C@@]1(OC(=O)[C@@H](N)C(C)C)C(=O)OCc2c1cc1n(c2=O)Cc2cc3cc4c(cc3nc2-1)OCO4 | MTT |  | 46 nM
CSC(=NNC(=O)c1ccc(O)cc1)SC | MTT | 5 days | > 100000 nM
CC[C@@]1(OC(=O)Cc2c(C)n(C(=O)c3ccc(Cl)cc3)c3ccc(OC)cc23)C(=O)OCc2c1cc1n(c2=O)Cc2cc3cc4c(cc3nc2-1)OCO4 | MTT |  | 46 nM
COc1ccc2c(c1)[nH]c1c(C)nccc12 | MTT | 72 h | 25100 nM
